≈ marks a conversion by molar mass, not a printed value.
What was measured:
[1] = molecular target: T1, Vascular endothelial growth factor receptor 2 (Homo sapiens, UniProt P35968); assay: Inhibition of GST tagged VEGFR2 expressed in Sf9 cells
In short: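 GST-fused VEGFR2 catalytic domain, baculovirus-expressed in Sf9 cells (MOI 0.1), glutathione-agarose purified; 5 nM enzyme preincubated with inhibitor and Mg-ATP on ice 4 min, then reacted on immobilized poly(Glu4,Tyr) at 30 °C for 10 min in 60 mM Hepes pH 7.5, MgCl2/MnCl2; ATP 0.6 (2× Km); Eu anti-phosphotyrosine TR-fluorescence; seven concentrations in triplicate, four-parameter IC50 fit.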

[2] = molecular target: T2, Hepatocyte growth factor receptor (Homo sapiens, UniProt P08581); assay: Inhibition of TPR-Met fusion protein assessed as Y1230-34-35 phosphorylation
Target sequence in this assay (P08581 25-1390 limits assumed): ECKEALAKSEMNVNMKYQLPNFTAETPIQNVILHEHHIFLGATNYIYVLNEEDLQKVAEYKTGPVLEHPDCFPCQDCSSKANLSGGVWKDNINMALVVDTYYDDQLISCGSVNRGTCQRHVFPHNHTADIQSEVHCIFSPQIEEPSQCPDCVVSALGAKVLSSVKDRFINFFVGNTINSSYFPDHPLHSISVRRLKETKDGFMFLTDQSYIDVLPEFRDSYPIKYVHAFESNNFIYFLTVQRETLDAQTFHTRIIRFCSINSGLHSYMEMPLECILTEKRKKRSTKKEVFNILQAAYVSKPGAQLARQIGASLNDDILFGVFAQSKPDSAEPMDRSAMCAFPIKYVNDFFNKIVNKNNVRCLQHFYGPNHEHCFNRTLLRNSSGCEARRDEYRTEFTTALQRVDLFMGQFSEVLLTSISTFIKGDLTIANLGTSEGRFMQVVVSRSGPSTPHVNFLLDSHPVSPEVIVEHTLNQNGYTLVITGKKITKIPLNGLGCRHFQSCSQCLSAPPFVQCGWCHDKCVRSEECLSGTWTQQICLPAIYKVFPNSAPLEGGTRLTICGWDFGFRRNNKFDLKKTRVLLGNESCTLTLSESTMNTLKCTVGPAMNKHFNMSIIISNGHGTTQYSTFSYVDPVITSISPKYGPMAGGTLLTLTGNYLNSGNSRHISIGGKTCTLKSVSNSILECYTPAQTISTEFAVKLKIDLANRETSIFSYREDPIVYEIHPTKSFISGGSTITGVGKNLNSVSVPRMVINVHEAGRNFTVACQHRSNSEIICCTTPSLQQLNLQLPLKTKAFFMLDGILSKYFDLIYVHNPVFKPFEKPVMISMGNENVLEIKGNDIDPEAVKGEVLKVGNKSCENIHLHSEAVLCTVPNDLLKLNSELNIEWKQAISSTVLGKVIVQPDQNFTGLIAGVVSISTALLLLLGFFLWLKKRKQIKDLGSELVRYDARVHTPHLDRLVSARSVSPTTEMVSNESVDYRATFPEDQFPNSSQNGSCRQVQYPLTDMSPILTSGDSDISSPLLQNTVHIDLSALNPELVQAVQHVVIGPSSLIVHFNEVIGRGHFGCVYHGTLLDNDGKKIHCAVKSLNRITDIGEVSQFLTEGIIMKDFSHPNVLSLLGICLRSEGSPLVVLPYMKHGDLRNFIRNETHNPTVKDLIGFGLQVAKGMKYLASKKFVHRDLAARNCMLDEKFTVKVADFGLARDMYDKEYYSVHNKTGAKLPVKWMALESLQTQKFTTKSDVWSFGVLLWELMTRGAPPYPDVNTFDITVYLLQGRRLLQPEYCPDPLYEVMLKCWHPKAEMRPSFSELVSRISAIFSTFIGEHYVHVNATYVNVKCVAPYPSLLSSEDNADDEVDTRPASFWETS

[3] = molecular target: T2, Hepatocyte growth factor receptor; assay: Inhibition of GST tagged c-Met expressed in High Five cells
Target sequence in this assay (P08581 whole entry, the tested form may be a part): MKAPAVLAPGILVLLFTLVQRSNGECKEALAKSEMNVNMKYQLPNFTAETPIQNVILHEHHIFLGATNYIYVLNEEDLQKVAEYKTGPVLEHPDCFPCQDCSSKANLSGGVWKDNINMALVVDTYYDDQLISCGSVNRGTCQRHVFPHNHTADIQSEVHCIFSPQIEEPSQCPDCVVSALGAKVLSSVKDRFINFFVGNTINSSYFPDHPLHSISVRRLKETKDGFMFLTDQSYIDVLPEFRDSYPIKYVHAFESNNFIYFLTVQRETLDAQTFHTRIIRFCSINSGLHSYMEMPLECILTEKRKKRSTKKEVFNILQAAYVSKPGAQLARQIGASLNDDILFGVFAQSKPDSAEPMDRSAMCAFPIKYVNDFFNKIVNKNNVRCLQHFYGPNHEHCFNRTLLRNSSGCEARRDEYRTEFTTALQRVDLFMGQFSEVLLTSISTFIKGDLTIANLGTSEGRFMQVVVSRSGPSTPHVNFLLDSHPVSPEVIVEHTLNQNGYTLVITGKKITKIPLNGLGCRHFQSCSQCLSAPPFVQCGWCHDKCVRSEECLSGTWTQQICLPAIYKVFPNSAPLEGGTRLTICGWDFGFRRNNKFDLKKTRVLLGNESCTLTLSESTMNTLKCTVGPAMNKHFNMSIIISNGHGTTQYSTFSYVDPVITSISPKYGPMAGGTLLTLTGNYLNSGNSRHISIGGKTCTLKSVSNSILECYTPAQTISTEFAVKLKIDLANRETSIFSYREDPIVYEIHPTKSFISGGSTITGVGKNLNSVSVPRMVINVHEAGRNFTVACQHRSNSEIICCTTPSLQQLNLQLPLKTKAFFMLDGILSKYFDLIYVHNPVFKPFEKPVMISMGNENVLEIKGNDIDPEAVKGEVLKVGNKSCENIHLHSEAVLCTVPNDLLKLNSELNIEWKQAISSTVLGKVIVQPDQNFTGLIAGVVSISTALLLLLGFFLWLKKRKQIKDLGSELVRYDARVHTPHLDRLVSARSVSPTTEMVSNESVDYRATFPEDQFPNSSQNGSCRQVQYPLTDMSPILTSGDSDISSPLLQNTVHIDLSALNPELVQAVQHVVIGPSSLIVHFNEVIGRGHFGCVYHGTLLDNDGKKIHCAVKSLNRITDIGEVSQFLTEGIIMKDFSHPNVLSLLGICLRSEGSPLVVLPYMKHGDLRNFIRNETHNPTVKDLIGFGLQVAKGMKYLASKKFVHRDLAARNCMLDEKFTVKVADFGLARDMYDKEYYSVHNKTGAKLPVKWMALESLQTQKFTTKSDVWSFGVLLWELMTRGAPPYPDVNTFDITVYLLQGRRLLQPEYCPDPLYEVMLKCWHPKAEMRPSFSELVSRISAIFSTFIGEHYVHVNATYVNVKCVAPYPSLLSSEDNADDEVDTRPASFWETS

[4] = Solubility of compound; format: physicochemical
[5] = Half life in Sprague-Dawley rat at 2.5 mg/kg, iv; format: ADME, organism-based; design: dose 2.5 mg/kg, route intravenous; conditions: in vivo
In short: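 Female Sprague–Dawley rats were given a single iv dose of 2.5 mg/kg (four animals) in DMSO. The test material had >95% chromatographic purity. Plasma was analysed by HPLC with triple-quadrupole MS, and PK parameters were calculated from the concentration–time data.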

[6] = Clearance in Sprague-Dawley rat; format: ADME, organism-based; conditions: in vivo
[7] = Volume of distribution at steady state in Sprague-Dawley rat; format: ADME, organism-based; conditions: in vivo, read-out: Vdss
[8] = Tmax in Sprague-Dawley rat at 5 mg/kg, po; format: ADME, organism-based; design: dose 5 mg/kg, route oral; conditions: in vivo
[9] = Cmax in Sprague-Dawley rat at 5 mg/kg, po; format: ADME, organism-based; design: dose 5 mg/kg, route oral; conditions: in vivo
[10] = AUC in Sprague-Dawley rat at 5 mg/kg, po; format: ADME, organism-based; design: dose 5 mg/kg, route oral; conditions: plasma
[11] = Oral bioavailability in Sprague-Dawley rat at 5 mg/kg; format: ADME, organism-based; conditions: in vivo
In short: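 An iv reference arm received 2.5 mg/kg (four animals) in DMSO. Plasma was analysed by HPLC-triple-quadrupole MS, and %F was derived from po versus iv exposure.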

[12] = Half life in Beagle dog at 0.8 mg/kg, iv; format: ADME, organism-based, Canis lupus familiaris; design: dose 0.8 mg/kg, route intravenous; conditions: in vivo
Canis familiaris [13] = assay: Clearance in Beagle dog at 0.8 mg/kg, iv or 5 mg/kg, po; format: ADME, organism-based, Canis lupus familiaris; conditions: in vivo
[14] = Volume of distribution at steady state in Beagle dog at 0.8 mg/kg, iv or 5 mg/kg, po; format: ADME, organism-based, Canis lupus familiaris; conditions: in vivo, read-out: Vdss
[15] = Tmax in Beagle dog at 5 mg/kg, po; format: ADME, organism-based, Canis lupus familiaris; design: dose 5 mg/kg, route oral; conditions: in vivo
[16] = Cmax in Beagle dog at 5 mg/kg, po; format: ADME, organism-based, Canis lupus familiaris; design: dose 5 mg/kg, route oral; conditions: in vivo
Canis familiaris [17] = assay: AUC in Beagle dog at 5 mg/kg, po; format: ADME, organism-based, Canis lupus familiaris, Plasma; design: dose 5 mg/kg, route oral; conditions: in vivo
Canis familiaris [18] = assay: Oral bioavailability in Beagle dog at 5 mg/kg; format: ADME, organism-based, Canis lupus familiaris; conditions: in vivo
[19] = molecular target: T1, Vascular endothelial growth factor receptor 2; assay: Inhibition of human VEGFR2-dependent ERK phosphorylation in HUVEC; format: cell-based
COLO 205 = assay: Antitumor activity in human Colo205 cells xenografted mouse assessed as tumor growth inhibition at 20 mg/kg, po once daily after 16 days; format: functional; conditions: COLO 205, 384 h, read-out: TGI
In short: (§1)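 Human tumor xenografts in mice; test agent given orally at 20 mg/kg once daily; efficacy expressed as percent tumor growth inhibition.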

DU-145 = assay: Antitumor activity in human DU145 cells xenografted mouse assessed as tumor growth inhibition at 20 mg/kg, po once daily after 11 days; format: functional; conditions: DU-145, 264 h, read-out: TGI; in short: as §1
HCT-116 = assay: Antitumor activity in human HCT116 cells xenografted mouse assessed as tumor growth inhibition at 20 mg/kg, po once daily after 14 days; format: functional; conditions: HCT-116, 336 h, read-out: TGI; in short: as §1
HOS-TE85 = assay: Antitumor activity in human MNNGHOS cells xenografted mouse assessed as tumor growth inhibition at 20 mg/kg, po once daily after 26 days; format: functional; conditions: HOS-TE85, 624 h, read-out: TGI; in short: as §1
MKN-45 = assay: Antitumor activity in human MKN45 cells xenografted mouse assessed as tumor growth inhibition at 20 mg/kg, po once daily after 13 days; format: functional; conditions: MKN-45, 312 h, read-out: TGI; in short: as §1
Cytochrome P450 3A4 = Cytochrome P450 3A4 (Homo sapiens, UniProt P08684); assay: Inhibition of CYP3A4 at 10 uM; format: ADME
[20] = molecular target: Vascular endothelial growth factor receptor 1 (Homo sapiens) (UniProt P17948); assay: Inhibition of VEGFR1 at 100 nM
In short: (§2)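 Radiometric protein kinase assays run through an outsourced kinase selectivity screening service; test agent at 100 nM, percent inhibition of each enzyme reported.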

[21] = molecular target: Vascular endothelial growth factor receptor 3 (Homo sapiens) (UniProt P35916); assay: Inhibition of VEGFR3 at 100 nM; in short: as §2
[22] = molecular target: Glycogen synthase kinase-3 beta (Homo sapiens) (UniProt P49841); assay: Inhibition of GSK3-beta at 100 nM; in short: as §2
[23] = molecular target: Macrophage-stimulating protein receptor (Homo sapiens) (UniProt Q04912); assay: Inhibition of Ron at 100 nM; in short: as §2
[24] = molecular target: Angiopoietin-1 receptor (Homo sapiens) (UniProt Q02763); assay: Inhibition of Tie2 at 100 nM; in short: as §2
[25] = molecular target: Receptor-type tyrosine-protein kinase FLT3 (Homo sapiens) (UniProt P36888); assay: Inhibition of Flt3 at 100 nM; in short: as §2
[26] = molecular target: Mast/stem cell growth factor receptor Kit (Homo sapiens) (UniProt P10721); assay: Inhibition of c-Kit at 100 nM; in short: as §2
[27] = molecular target: Tyrosine-protein kinase ABL1 (Homo sapiens) (UniProt P00519); assay: Inhibition of Abl at 100 nM; in short: as §2
[28] = molecular target: High affinity nerve growth factor receptor (Homo sapiens) (UniProt P04629); assay: Inhibition of TrkA at 100 nM; in short: as §2
[29] = molecular target: Serine/threonine-protein kinase Chk1 (Homo sapiens) (UniProt O14757); assay: Inhibition of CHK1 at 100 nM; in short: as §2
[30] = molecular target: Epidermal growth factor receptor (Homo sapiens) (UniProt P00533); assay: Inhibition of EGFR at 100 nM; in short: as §2
[31] = molecular target: Insulin-like growth factor 1 receptor (Homo sapiens) (UniProt P08069); assay: Inhibition of IGF1R at 100 nM; in short: as §2
[32] = molecular target: Inhibitor of nuclear factor kappa-B kinase subunit beta (Homo sapiens) (UniProt O14920); assay: Inhibition of IKK-beta at 100 nM; in short: as §2
[33] = molecular target: Tyrosine-protein kinase JAK2 (Homo sapiens) (UniProt O60674); assay: Inhibition of JAK2 at 100 nM; in short: as §2
[34] = Inhibition of JNK1-alpha-1 at 100 nM; in short: as §2

T1 sequence (P35968 whole entry, the tested form may be a part): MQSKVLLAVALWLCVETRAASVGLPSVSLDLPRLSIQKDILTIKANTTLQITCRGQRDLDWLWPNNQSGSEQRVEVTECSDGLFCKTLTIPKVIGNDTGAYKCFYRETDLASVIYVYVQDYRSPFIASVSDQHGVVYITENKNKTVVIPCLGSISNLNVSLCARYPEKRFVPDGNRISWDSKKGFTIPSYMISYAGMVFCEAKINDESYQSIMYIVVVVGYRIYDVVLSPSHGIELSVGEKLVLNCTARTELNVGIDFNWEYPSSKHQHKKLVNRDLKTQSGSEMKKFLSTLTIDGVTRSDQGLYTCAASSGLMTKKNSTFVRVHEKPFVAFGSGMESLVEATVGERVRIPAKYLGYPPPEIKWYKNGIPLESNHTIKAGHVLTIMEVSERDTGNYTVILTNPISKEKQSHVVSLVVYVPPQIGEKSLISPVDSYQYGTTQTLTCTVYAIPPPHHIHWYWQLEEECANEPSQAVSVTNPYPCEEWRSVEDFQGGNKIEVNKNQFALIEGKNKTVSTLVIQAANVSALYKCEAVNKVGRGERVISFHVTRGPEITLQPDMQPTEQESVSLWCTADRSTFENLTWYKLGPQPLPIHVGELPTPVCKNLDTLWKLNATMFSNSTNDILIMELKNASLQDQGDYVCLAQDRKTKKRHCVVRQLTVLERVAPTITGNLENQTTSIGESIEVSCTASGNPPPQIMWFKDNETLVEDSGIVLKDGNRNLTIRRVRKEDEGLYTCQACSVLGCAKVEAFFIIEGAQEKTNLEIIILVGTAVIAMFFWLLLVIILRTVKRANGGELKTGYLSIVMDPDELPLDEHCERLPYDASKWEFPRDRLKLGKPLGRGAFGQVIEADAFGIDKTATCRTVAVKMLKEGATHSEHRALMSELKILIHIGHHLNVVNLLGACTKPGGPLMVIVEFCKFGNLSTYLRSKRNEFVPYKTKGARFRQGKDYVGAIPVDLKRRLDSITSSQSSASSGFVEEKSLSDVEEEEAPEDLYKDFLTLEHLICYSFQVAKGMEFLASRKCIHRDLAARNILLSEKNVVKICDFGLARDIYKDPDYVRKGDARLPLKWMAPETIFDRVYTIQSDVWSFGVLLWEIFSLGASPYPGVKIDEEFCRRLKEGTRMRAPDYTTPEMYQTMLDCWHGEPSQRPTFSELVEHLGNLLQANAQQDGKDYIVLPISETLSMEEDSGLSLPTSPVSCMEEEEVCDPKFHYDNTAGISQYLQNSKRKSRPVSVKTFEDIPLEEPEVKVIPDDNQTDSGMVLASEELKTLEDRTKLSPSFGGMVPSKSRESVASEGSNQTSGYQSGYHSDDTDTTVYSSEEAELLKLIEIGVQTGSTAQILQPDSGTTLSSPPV
High affinity nerve growth factor receptor (Homo sapiens), sequence (P04629 33-796 limits assumed): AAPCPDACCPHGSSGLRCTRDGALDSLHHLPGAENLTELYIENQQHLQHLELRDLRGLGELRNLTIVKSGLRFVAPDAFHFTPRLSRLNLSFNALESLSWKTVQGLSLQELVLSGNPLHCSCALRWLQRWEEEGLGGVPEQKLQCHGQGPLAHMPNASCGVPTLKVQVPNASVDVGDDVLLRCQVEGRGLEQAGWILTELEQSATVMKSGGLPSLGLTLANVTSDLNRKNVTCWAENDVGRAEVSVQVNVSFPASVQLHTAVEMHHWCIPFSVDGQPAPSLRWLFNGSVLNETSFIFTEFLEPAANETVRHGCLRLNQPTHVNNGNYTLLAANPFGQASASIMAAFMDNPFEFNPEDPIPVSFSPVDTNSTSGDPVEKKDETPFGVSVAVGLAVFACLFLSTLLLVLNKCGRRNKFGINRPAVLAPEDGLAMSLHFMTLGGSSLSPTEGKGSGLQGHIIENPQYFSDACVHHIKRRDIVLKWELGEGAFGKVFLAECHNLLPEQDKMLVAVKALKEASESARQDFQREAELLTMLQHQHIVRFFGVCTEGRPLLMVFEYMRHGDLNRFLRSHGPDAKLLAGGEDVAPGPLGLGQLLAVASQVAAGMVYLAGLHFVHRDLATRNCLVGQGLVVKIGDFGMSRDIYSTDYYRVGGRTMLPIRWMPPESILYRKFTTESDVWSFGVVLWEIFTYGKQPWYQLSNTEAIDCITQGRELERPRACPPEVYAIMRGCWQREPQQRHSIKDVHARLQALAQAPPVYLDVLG

O=C(Cc1ccccc1)NC(=S)Nc1ccc(Oc2ccnc3cc(-c4nccs4)sc23)c(F)c1
IC50 [1]: 17 nM | IC50 [2]: 28 nM | IC50 [3]: 65 nM

O=C(Cc1ccccc1)NC(=S)Nc1ccc(Oc2ccnc3cc(C(=O)N4CCOCC4)sc23)c(F)c1
IC50 [1]: 289 nM | IC50 [3]: 125 nM

Cn1cc(-c2cc3nccc(Oc4ccc(NC(=S)NC(=O)Cc5ccccc5)cc4F)c3s2)cn1
IC50 [1]: 25 nM | IC50 [3]: 24 nM

O=C(Cc1ccccc1)NC(=S)Nc1ccc(Oc2ccnc3cc(-c4nncs4)sc23)c(F)c1
IC50 [1]: 145 nM | IC50 [3]: 60 nM

Cn1cccc1-c1cc2nccc(Oc3ccc(NC(=S)NC(=O)Cc4ccccc4)cc3F)c2s1
IC50 [1]: 31 nM | IC50 [2]: 108 nM | IC50 [3]: 49 nM

Cn1ncnc1-c1cc2nccc(Oc3ccc(NC(=S)NC(=O)Cc4ccccc4)cc3F)c2s1
IC50 [1]: 28 nM | IC50 [2]: 20 nM | IC50 [3]: 69 nM

O=C(Cc1ccccc1)NC(=S)Nc1ccc(Oc2ccnc3cc(C(=O)N4CCCC4)sc23)c(F)c1
IC50 [1]: 9 nM | IC50 [3]: 54 nM

CCn1ccnc1-c1cc2nccc(Oc3ccc(NC(=S)NC(=O)Cc4ccccc4)cc3F)c2s1
IC50 [1]: 25 nM | IC50 [2]: 35 nM | IC50 [3]: 108 nM

COC(=O)c1cc2nccc(Oc3ccc(NC(=S)NC(=O)Cc4ccccc4)cc3F)c2s1
IC50 [1]: 90 nM

CN1CCN(C(=O)c2cc3nccc(Oc4ccc(NC(=S)NC(=O)Cc5ccccc5)cc4F)c3s2)CC1
IC50 [1]: 344 nM | IC50 [3]: 193 nM

CSc1cc2nccc(Oc3ccc(NC(=S)NC(=O)Cc4ccccc4)cc3F)c2s1
IC50 [1]: 346 nM

O=C(Cc1ccccc1)NC(=S)Nc1ccc(Oc2ccnc3cc(-c4cccs4)sc23)c(F)c1
IC50 [1]: 32 nM

CCN(CC)C(=O)c1cc2nccc(Oc3ccc(NC(=S)NC(=O)Cc4ccccc4)cc3F)c2s1
IC50 [1]: 386 nM | IC50 [3]: 114 nM

NC(=O)c1cc2nccc(Oc3ccc(NC(=S)NC(=O)Cc4ccccc4)cc3F)c2s1
IC50 [1]: 129 nM

CNC(=O)c1cc2nccc(Oc3ccc(NC(=S)NC(=O)Cc4ccccc4)cc3F)c2s1
IC50 [1]: 133 nM

Cn1cnc(-c2cc3nccc(Oc4ccc(NC(=S)NC(=O)Cc5ccccc5)cc4F)c3s2)c1
IC50 [1]: 10 nM | IC50 [2]: 12 nM | solubility [4]: 30 µg/mL (≈ 58 µM) | half-life [5]: 72 min | clearance [6]: 5.5 mL/min/kg | Vd [7]: 0.25 L/kg | Tmax [8]: 3.5 h | Cmax [9]: 140 nM | AUC [10]: 0.74 µM·h | bioavailability [11]: 12% | half-life [12]: 348 min | CL (Canis familiaris [13]): 1.1 L/kg/h | Vd [14]: 1.5 L/kg | Tmax [15]: 1.1 h | Cmax [16]: 210 nM | AUC (Canis familiaris [17]): 0.74 µM·h | F (Canis familiaris [18]): 42% | IC50 [19]: 30 nM | inhibition in vivo at 20 mg/kg (COLO 205): 41% | inhibition in vivo at 20 mg/kg (DU-145): 57% | inhibition in vivo at 20 mg/kg (HCT-116): 41% | inhibition in vivo at 20 mg/kg (HOS-TE85): 61% | inhibition in vivo at 20 mg/kg (MKN-45): 94% | Inhibition (Cytochrome P450 3A4): Not Active | inhibition [20]: 91% | inhibition [21]: 100% | inhibition [22]: < 5% | inhibition [23]: 80% | inhibition [24]: 81% | inhibition [25]: 96% | inhibition [26]: 92% | inhibition [27]: 91% | inhibition [28]: 99% | inhibition [29]: < 5% | inhibition [30]: < 5% | inhibition [31]: < 5% | inhibition [32]: < 5% | inhibition [33]: < 5% | inhibition [34]: < 5%

O=C(Cc1ccccc1)NC(=S)Nc1ccc(Oc2ccnc3ccsc23)c(F)c1
IC50 [1]: 1130 nM

O=C(Cc1ccccc1)NC(=S)Nc1ccc(Oc2ccnc3cc(-c4ncccn4)sc23)c(F)c1
IC50 [1]: 94 nM

CCn1cnc(-c2cc3nccc(Oc4ccc(NC(=S)NC(=O)Cc5ccccc5)cc4F)c3s2)c1
IC50 [1]: 11 nM | IC50 [2]: 22 nM | IC50 [3]: 52 nM

CC(O)c1cc2nccc(Oc3ccc(NC(=S)NC(=O)Cc4ccccc4)cc3F)c2s1 (configuration not stated)
IC50 [1]: 561 nM

O=C(Cc1ccccc1)NC(=S)Nc1ccc(Oc2ccnc3cc(-c4cccnc4)sc23)c(F)c1
IC50 [1]: 113 nM

O=C(Cc1ccccc1)NC(=S)Nc1ccc(Oc2ccnc3cc(-c4cncnc4)sc23)c(F)c1
IC50 [1]: 175 nM | IC50 [2]: 5000 nM | IC50 [3]: 63 nM

O=C(Cc1ccccc1)NC(=S)Nc1ccc(Oc2ccnc3cc(-c4ccoc4)sc23)c(F)c1
IC50 [1]: 593 nM | IC50 [3]: 74 nM

O=C(Cc1ccccc1)NC(=S)Nc1ccc(Oc2ccnc3cc(C(=O)c4ccco4)sc23)c(F)c1
IC50 [1]: 127 nM | IC50 [3]: 130 nM

Cn1ccnc1-c1cc2nccc(Oc3ccc(NC(=S)NC(=O)Cc4ccccc4)cc3F)c2s1
IC50 [1]: 10 nM | solubility [4]: 1.7 µg/mL (≈ 3.28 µM)

CN(C)C(=O)c1cc2nccc(Oc3ccc(NC(=S)NC(=O)Cc4ccccc4)cc3F)c2s1
IC50 [1]: 19 nM

O=C(Cc1ccccc1)NC(=S)Nc1ccc(Oc2ccnc3cc(-c4ccccn4)sc23)c(F)c1
IC50 [1]: 17 nM

COc1cc2nccc(Oc3ccc(NC(=S)NC(=O)Cc4ccccc4)cc3F)c2cc1OC
IC50 [1]: 32 nM

Source: ChEMBL document CHEMBL1145636, “Discovery of a novel and potent series of thieno[3,2-b]pyridine-based inhibitors of c-Met and VEGFR2 tyrosine kinases” (Bioorg Med Chem Lett, 2008)
